Activity calls are given as the source filed them. No cut-off for these calls is given here.
Assays:
[1] = target: Glycogen synthase kinase-3 (Sus scrofa, UniProt B2LUN4+I6LNT8); test: Inhibition of pig brain GSK3alpha/beta after 30 mins by scintillation counting
[2] = Inhibition of Marthasterias glacialis CDK1/cyclin B after 30 mins by scintillation counting
[3] = target: Cyclin-dependent kinase 5/CDK5 activator 1 (Homo sapiens, UniProt Q00535); test: Inhibition of GST-fused recombinant CDK5/p25 expressed in Escherichia coli after 30 mins by scintillation counting
[4] = target: Cyclin-dependent protein kinase PHO85 (Saccharomyces cerevisiae S288c) (UniProt P17157); test: Binding affinity to Saccharomyces cerevisiae Pho85
Method in brief: (§1)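 Budding yeast grown to OD600 ~2 were lysed under 2.5 kbar pressure in breaking buffer (25 mM Tris pH 7.4, 100 mM NaCl, 0.2% Triton X100, phosphatase and protease inhibitors) and clarified. The lysate was incubated with Sepharose matrices carrying linker-attached drug (3 µmol/ml resin), methyl control or ethanolamine-blocked beads. Bound proteins were eluted in Laemmli buffer and analysed by SDS–PAGE with silver staining or western blot.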

[5] = target: Cyclin-dependent kinase 1 (Saccharomyces cerevisiae S288c, UniProt P00546); test: Inhibition of hemagglutininin-tagged Saccharomyces cerevisiae MNY629 Cdc28/Clb2
Method in brief: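 Cdc28/Clb2-HA was immunoprecipitated from strain MNY629 extracts with anti-HA and protein A/G agarose. Kinase reactions ran 30 min at 30 °C with histone H1, 15 µmol/l [γ-33P]ATP (stock) and varying drug concentrations in buffer C (25 mM MOPS pH 7.2, 15 mM MgCl2, 5 mM EGTA, 1 mM DTT, phosphatase inhibitors). Products were spotted on P81 paper, washed in 1% phosphoric acid and counted by scintillation. IC50 was taken from the dose–response curve.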

[6] = target: Cyclin-dependent kinase 1 (Saccharomyces cerevisiae S288c) (UniProt P00546); test: Binding affinity to Saccharomyces cerevisiae Cdc28; method in brief: as §1
[7] = Inhibition of histidine6-tagged Plasmodium falciparum recombinant GSK3 expressed in Escherichia coli by scintillation counting
Saccharomyces cerevisiae = test: Growth inhibition of drug-sensitized Saccharomyces cerevisiae YRP1 assessed as growth deffect; format: functional, organism-based
Method in brief: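 Growth defect of the drug-sensitized YRP1 strain (snq2Δ pdr5Δ erg6Δ) was scored on agar plates by halo assay.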

[8] = target: Cyclin-dependent protein kinase PHO85 (Saccharomyces cerevisiae S288c) (UniProt P17157); test: Inhibition of Saccharomyces cerevisiae YRP1 Pho85 assessed as induction of nuclear localization of GFP-tagged transcription factor Pho4 at 250 uM after 3 hrs by fluorescence microscopy
Method in brief: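 The drug-sensitized strain YRP1 (snq2Δ pdr5Δ erg6Δ) carried a Pho4-GFP plasmid. Cells were grown overnight without uracil, diluted to OD600 0.5 and treated with 250 µM drug, with methanol as vehicle. After 3 h, GFP localization was examined by fluorescence microscopy (excitation 455–495 nm).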

Sequence of Cyclin-dependent kinase 5/CDK5 activator 1 (Q00535 whole entry, the tested form may be a part): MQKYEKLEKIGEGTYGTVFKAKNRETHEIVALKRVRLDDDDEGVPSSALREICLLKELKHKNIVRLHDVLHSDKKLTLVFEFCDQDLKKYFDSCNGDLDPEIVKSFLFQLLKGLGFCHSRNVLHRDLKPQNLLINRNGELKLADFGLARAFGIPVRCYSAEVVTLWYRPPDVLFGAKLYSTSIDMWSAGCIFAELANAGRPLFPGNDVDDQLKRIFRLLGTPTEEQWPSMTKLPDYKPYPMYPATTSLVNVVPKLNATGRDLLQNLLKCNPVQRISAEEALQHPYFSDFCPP
Sequence of Cyclin-dependent kinase 5/CDK5 activator 1 (Q15078 whole entry, further chain, the tested form may be a part): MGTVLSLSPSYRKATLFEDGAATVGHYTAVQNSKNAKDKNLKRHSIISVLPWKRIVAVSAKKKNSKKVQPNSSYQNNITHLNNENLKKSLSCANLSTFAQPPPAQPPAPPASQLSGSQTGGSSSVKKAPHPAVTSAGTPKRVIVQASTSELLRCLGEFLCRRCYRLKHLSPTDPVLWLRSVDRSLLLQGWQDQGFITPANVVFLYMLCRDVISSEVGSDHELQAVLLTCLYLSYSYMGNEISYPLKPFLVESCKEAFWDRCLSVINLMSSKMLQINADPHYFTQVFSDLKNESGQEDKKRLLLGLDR
Sequence of Cyclin-dependent kinase 1 (P00546 whole entry): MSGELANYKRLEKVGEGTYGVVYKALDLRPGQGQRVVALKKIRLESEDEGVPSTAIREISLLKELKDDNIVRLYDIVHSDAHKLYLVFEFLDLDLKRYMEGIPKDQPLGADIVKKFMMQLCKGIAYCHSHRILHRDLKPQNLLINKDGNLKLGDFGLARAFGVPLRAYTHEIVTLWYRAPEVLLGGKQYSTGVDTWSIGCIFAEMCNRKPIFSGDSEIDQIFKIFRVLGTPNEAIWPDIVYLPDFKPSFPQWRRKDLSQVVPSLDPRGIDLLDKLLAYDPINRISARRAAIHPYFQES
Sequence of Cyclin-dependent protein kinase PHO85 (Saccharomyces cerevisiae S288c) (P17157 whole entry): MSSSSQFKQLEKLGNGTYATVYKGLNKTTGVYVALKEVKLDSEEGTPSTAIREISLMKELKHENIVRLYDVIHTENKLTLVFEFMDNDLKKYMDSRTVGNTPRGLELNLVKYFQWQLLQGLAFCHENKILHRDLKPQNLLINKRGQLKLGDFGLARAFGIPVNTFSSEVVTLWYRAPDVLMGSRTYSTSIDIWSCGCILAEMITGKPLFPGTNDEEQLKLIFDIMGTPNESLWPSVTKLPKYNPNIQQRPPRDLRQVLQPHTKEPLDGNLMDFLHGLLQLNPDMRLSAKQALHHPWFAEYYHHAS
Sequence of Cyclin-dependent kinase 1 (Saccharomyces cerevisiae S288c) (P00546 2-298 limits assumed): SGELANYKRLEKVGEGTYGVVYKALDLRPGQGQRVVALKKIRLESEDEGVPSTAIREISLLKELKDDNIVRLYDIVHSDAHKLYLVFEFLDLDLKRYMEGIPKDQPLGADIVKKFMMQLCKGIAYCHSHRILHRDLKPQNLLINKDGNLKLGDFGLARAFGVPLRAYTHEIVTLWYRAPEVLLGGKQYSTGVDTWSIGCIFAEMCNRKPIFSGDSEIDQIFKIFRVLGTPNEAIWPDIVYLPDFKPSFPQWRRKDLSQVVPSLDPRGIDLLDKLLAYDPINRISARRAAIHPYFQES

| SMILES | IC50 [1] | IC50 [2] | IC50 [3] | Activity [4] | IC50 [5] | Activity [6] | IC50 [7] | Activity [8] | growth inhibition (GI) (Saccharomyces cerevisiae) |
| --- | --- | --- | --- | --- | --- | --- | --- | --- | --- |
| CCCCc1c(-c2ccc(O)c(-c3cn(CCOCCOCCN)nn3)c2)n(C)c2nccnc12 | > 10 µM | > 10 µM | > 10 µM | – | – | – | – | – | – |
| CCCCc1c(-c2ccc(O)c(-c3cn(CCOCCOCCN)nn3)c2)[nH]c2nccnc12 | 5.8 µM | 6.7 µM | > 10 µM | – | – | – | – | – | – |
| CCCCc1c(-c2ccc(O)cc2)n(C)c2nccnc12 [N-METHYL-ALOISINE A] | > 200 µM | 140 µM | 160 µM | inactive | > 33 µM | inactive | > 100 µM | – | – |
| CCCCc1c(-c2ccc(O)cc2)[nH]c2nccnc12 [ALOISINE A] | 0.65 µM | – | – | – | 2.5 µM | – | 5.5 µM | Active | inactive |

The next lines start with results.

| IC50 [1] | IC50 [2] | IC50 [3] | Activity [4] | IC50 [5] | Activity [6] | IC50 [7] | Activity [8] | SMILES | growth inhibition (GI) (Saccharomyces cerevisiae) |
| --- | --- | --- | --- | --- | --- | --- | --- | --- | --- |
| 0.34 µM | 0.23 µM | 0.66 µM | – | – | – | – | – | CCCCc1c(-c2ccc(OCCOCCOCCN)cc2)[nH]c2nccnc12 | – |
| 45 µM | 100 µM | 50 µM | – | – | – | – | – | CCCCc1c(-c2ccc(OCCOCCOCCN)cc2)n(C)c2nccnc12 | – |
